Active and inactive are the calls of the source. The calls are words filed in the database; no cut-off is given here.
Tests used:
HeLa [1] = assay: Up regulation of LAMP1 mRNA expression in human HeLa cells at 40 uM after 3 hrs by TRIzol dye based qRT-PCR analysis; type: functional, cell-based
HeLa [2] = assay: Induction of lysosomal biosynthesis in human HeLa cells assessed as increase in staining intensity at 40 uM after 3 hrs by LysoTracker Red DND-99 staining based assay relative to control; type: functional
Summary of the method: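 HeLa cells given 40 μM for 3 h, then LysoTracker Red staining. Signal intensity is quantified as fold induction relative to DMSO-treated cells. HEP-14 at 40 μM is the positive control. Independent triplicates.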

HeLa [3] = assay: Induction of lysosomal biosynthesis in human HeLa cells assessed as increase in staining intensity after 3 hrs by LysoTracker Red DND-99 staining based assay; type: functional, cell-based
Summary of the method: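 HeLa cells exposed 3 h to 10, 20, 40 and 60 μM test agent, then stained with LysoTracker Red. Lysosome induction is read as fold of LysoTracker Red signal over the DMSO negative control, with HEP-14 as positive control. Three independent experiments.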

HeLa [4] = assay: Up regulation of ATP6V0E1 mRNA expression in human HeLa cells at 40 uM after 3 hrs by TRIzol dye based qRT-PCR analysis; type: functional, cell-based
HeLa [5] = assay: Up regulation of cathepsin B mRNA expression in human HeLa cells at 40 uM after 3 hrs by TRIzol dye based qRT-PCR analysis; type: functional, cell-based
HeLa [6] = assay: Induction of lysosomal biosynthesis in human HeLa cells assessed as increase in staining intensity at 40 uM by LysoTracker Red DND-99 staining based assay; type: functional, cell-based; conditions: TDE = time-dependent effect
Summary of the method: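 Time course in HeLa cells at 40 μM over five treatment intervals, followed by LysoTracker Red staining. Output is fold induction of staining versus DMSO control. n = 3 independent experiments.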

HeLa [7] = assay: Up regulation of cathepsin A mRNA expression in human HeLa cells at 40 uM after 3 hrs by TRIzol dye based qRT-PCR analysis; type: functional, cell-based

COc1ccc([C@H](O)C(=O)O[C@@H]2/C(C)=C/[C@@]34O[C@@]3(C[C@@](C)(O)[C@@H]4OC(C)=O)C(=O)[C@H](C)[C@H](OC(C)=O)[C@@H]3[C@H]([C@@H]2OC(C)=O)C3(C)C)cc1
Activity (HeLa [1]): Active
Activity (HeLa [2]): 143.5%
Activity (HeLa [3]): Dose-dependent effect
Activity (HeLa [4]): Active
Activity (HeLa [5]): Active
Activity (HeLa [6]): Tde
Activity (HeLa [7]): Active

COc1ccc([C@H](O)C(=O)O[C@@H]2/C(C)=C/[C@@]34O[C@@]3(C[C@H](C)[C@@H]4OC(C)=O)C(=O)[C@H](C)[C@H](OC(C)=O)[C@@H]3[C@H]([C@@H]2OC(C)=O)C3(C)C)cc1
Activity (HeLa [1]): Active
Activity (HeLa [2]): 155.9%
Activity (HeLa [3]): Dose-dependent effect
Activity (HeLa [4]): Active
Activity (HeLa [5]): Active
Activity (HeLa [6]): Tde
Activity (HeLa [7]): Active

COc1ccc(CC(=O)O[C@@H]2/C(C)=C/[C@@]34O[C@@]3(C[C@H](C)[C@@H]4OC(C)=O)C(=O)[C@H](C)[C@H](OC(C)=O)[C@@H]3[C@H]([C@@H]2OC(C)=O)C3(C)C)cc1
Activity (HeLa [1]): Active
Activity (HeLa [2]): 140.7%
Activity (HeLa [3]): Dose-dependent effect
Activity (HeLa [4]): Active
Activity (HeLa [5]): Active
Activity (HeLa [6]): Tde
Activity (HeLa [7]): Active

From ChEMBL document CHEMBL4251722, “Identification of Ingol and Rhamnofolane Diterpenoids from Euphorbia resinifera and Their Abilities to Induce Lysosomal Biosynthesis” (2018)
